Reference: ChEMBL document CHEMBL2412956, “Synthesis and biological activity evaluation of 5-pyrazoline substituted 4-thiazolidinones” (Eur J Med Chem, 2013)

How the values were obtained:
[1] = Selectivity index, ratio of CC50 for MDCK cells to EC50 for Influenza A virus (A/California/07/2009(H1N1)); assay type: toxicity, cell-based; conditions: dog, read-out: Ratio CC50/EC50
MDCK = experiment: (§1) Cytotoxicity against MDCK cells; assay type: cell-based, Canis lupus familiaris; conditions: dog, mdck
Outline: (§2)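 Cytotoxicity was measured in uninfected wells run alongside the antiviral plates, across eight half-log dilutions in MEM. Cells were stained with neutral red, and the extracted dye was read at 540 nm. CC₅₀, the concentration giving 50% cytotoxicity, was obtained by regression, and values are reported in μM.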

[2] = Antiviral activity against SARS coronavirus Urbani infected in MDCK cells assessed as inhibition of virus-induced cytopathic effect by cell-based neutral red uptake assay; assay type: functional; conditions: Severe acute respiratory syndrome-related coronavirus
Influenza A virus [3] = experiment: Antiviral activity against Influenza A virus (A/Perth/16/2009(H3N2)) infected in MDCK cells assessed as inhibition of virus-induced cytopathic effect by cell-based neutral red uptake assay; assay type: functional, organism-based
Influenza A virus [4] = experiment: Antiviral activity against Influenza A virus (A/duck/Minnesota/1525/1981(H5N1)) infected in MDCK cells assessed as inhibition of virus-induced cytopathic effect by cell-based neutral red uptake assay; assay type: functional, organism-based
[5] = Selectivity index, ratio of CC50 for MDCK cells to EC50 for Influenza B virus (B/Florida/4/2006); assay type: toxicity, cell-based; conditions: dog, read-out: Ratio CC50/EC50
Influenza B virus = experiment: Antiviral activity against Influenza B virus (B/Florida/4/2006) infected in MDCK cells assessed as inhibition of virus-induced cytopathic effect by cell-based neutral red uptake assay; assay type: functional; conditions: B/Florida/4/2006, MDCK
Influenza A virus [6] = experiment: Antiviral activity against Influenza A virus (A/California/07/2009(H1N1)) infected in MDCK cells assessed as inhibition of virus-induced cytopathic effect by cell-based neutral red uptake assay; assay type: functional, organism-based
[7] = Selectivity index, ratio of CC50 for MDCK cells to EC50 for Influenza A virus (A/duck/Minnesota/1525/1981(H5N1)); assay type: toxicity, cell-based; conditions: dog, read-out: Ratio CC50/EC50
K562 = experiment: Cytotoxicity against human K562 cells assessed as cell growth at 10 uM after 48 hrs by SRB assay relative to control; assay type: functional; conditions: K562, 48 h, read-out: Activity
Outline: (§3)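 This was the NCI primary screen, with compound added once at 10⁻⁵ M and cultures incubated for 48 h. The endpoint was sulforhodamine B protein staining. Results are expressed as percent growth of treated cells relative to untreated control cells.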

T47D = experiment: Cytotoxicity against human T47D cells assessed as cell growth at 10 uM after 48 hrs by SRB assay relative to control; assay type: functional; conditions: read-out: Activity
Outline: (§4)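 Single-dose NCI screen: compound at 10⁻⁵ M added to tumor cell cultures and incubated for 48 h. The SRB protein-binding dye end point was read spectrophotometrically. Results are percent growth of treated cells relative to untreated controls.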

CCRF-CEM = experiment: Cytotoxicity against human CCRF-CEM cells assessed as cell growth at 10 uM after 48 hrs by SRB assay relative to control; assay type: functional; conditions: read-out: Activity; outline: as §3
[8] = Selectivity index, ratio of CC50 for MDCK cells to EC50 for Influenza A virus (A/Perth/16/2009(H3N2)); assay type: toxicity, cell-based; conditions: dog, read-out: Ratio CC50/EC50
[9] = system: Trypanosoma brucei brucei; experiment: Antitrypanosomal activity against bloodstream form of Trypanosoma brucei brucei 90-13 assessed as parasite growth inhibition after 72 hrs by resazurin-based fluorescence assay; assay type: functional, organism-based; conditions: 90-13, 72 h
Outline: (§5)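 Bloodstream forms of strain 90-13 or Feo were grown in HMI9 with 10% FCS at 37 °C under 5% CO₂. Log-phase parasites were seeded at 10⁵ cells/ml and exposed for 72 h to 10–0.625 μg/ml drug from DMSO stocks, with DMSO as control. Resazurin was added at 45 μM final, and fluorescence was read 4 h later. IC₅₀ was taken from the dose–response curve as the mean of three independent experiments.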

[10] = system: Trypanosoma brucei gambiense; experiment: Antitrypanosomal activity against bloodstream form of Trypanosoma brucei gambiense Feo assessed as parasite growth inhibition after 72 hrs by resazurin-based fluorescence assay; assay type: functional, organism-based; outline: as §5
UO-31 = experiment: Cytotoxicity against human UO31 cells assessed as cell growth at 10 uM after 48 hrs by SRB assay relative to control; assay type: functional; conditions: UO-31, 48 h, read-out: Activity; outline: as §4
HOP-92 = experiment: Cytotoxicity against human HOP92 cells assessed as cell growth at 10 uM after 48 hrs by SRB assay relative to control; assay type: functional; conditions: HOP-92, 48 h, read-out: Activity; outline: as §3
[11] = Selectivity index, ratio of CC50 for MDCK cells to EC50 for SARS coronavirus Urbani; assay type: toxicity, cell-based; conditions: dog, read-out: Ratio CC50/EC50
Trypanosoma cruzi = experiment: Antitrypanosomal activity against […] form of Trypanosoma cruzi Y infected in monkey […] cells assessed as parasite growth inhibition after 15 hrs by trypan blue staining-based hemocytometric analysis; assay type: functional, organism-based
[12] = as §1; assay type: cell-based, Canis lupus familiaris; conditions: dog, MDCK cells; outline: as §2

Structure (SMILES)	selectivity ratio [1]	CC50 (MDCK) [µM]	EC50 [2] [µM]	EC50 (Influenza A virus [3]) [µM]	EC50 (Influenza A virus [4]) [µM]	selectivity ratio [5]	EC50 (Influenza B virus) [µM]	EC50 (Influenza A virus [6]) [µM]	selectivity ratio [7]	further results
CCN1CCN(CN2C(=O)SC(N3N=C(c4ccc5ccccc5c4)CC3c3ccc(Cl)cc3)C2=O)CC1 (configuration not stated)	1.1	2.37	> 16.8	> 2.37	4.38	2.1	4.01	4.01	1.4	
CC(=O)N1CCN(CN2C(=O)SC(N3N=C(c4ccc5ccccc5c4)CC3c3ccc(Cl)cc3)C2=O)CC1 (configuration not stated)										growth at 10 µM (K562): 76.4%
COc1ccc(C2CC(c3ccc4ccccc4c3)=NN2C(=O)/C=C2\SC(=O)NC2=O)cc1 (configuration not stated)										growth at 10 µM (T47D): 78.7%
COc1ccc(NC(=O)CN2C(=O)S/C(=C\C(=O)N3N=C(c4ccc5ccccc5c4)CC3c3ccc(OC)cc3)C2=O)cc1 (configuration not stated)										growth at 10 µM (CCRF-CEM): 74.7%
COc1ccc(C2CC(c3ccc4ccccc4c3)=NN2C2SC(=O)NC2=O)cc1 (configuration not stated)	1.1	6.23	> 23.5	4.31	7.9	1.8	4.55	9.82	1.6	selectivity ratio [8]: 1.4; IC50 [9]: 13.9 µM; IC50 [10]: 6.66 µM; growth at 10 µM (UO-31): 77.5%
O=C1NC(=O)C(N2N=C(c3ccc4ccccc4c3)CC2c2ccc(Cl)cc2)S1 (configuration not stated)	1		> 23.2	2.84	5.21	1.6	3.08	4.27	1.2	selectivity ratio [8]: 1; growth at 10 µM (HOP-92): 74.9%
COc1ccc(C2CC(c3ccc4ccccc4c3)=NN2C2SC(=O)N(CC(=O)Nc3ccc(C)cc3)C2=O)cc1 (configuration not stated)	1.6	> 74.4	> 313	53.1	21.8	2.1	79.7	142	> 16.3	selectivity ratio [8]: 1.4; growth at 10 µM (UO-31): 76.6%
Cc1ccc(NC(=O)CN2C(=O)SC(N3N=C(c4ccc5ccccc5c4)CC3c3ccc(Cl)cc3)C2=O)cc1 (configuration not stated)	1.3	> 13.3	> 351	> 13.3	51	1.3	35.1	54.5	1.1	IC50 [9]: 5.43 µM; IC50 [10]: 2.53 µM
COc1ccc(NC(=O)CN2C(=O)SC(N3N=C(c4ccc5ccccc5c4)CC3c3ccc(Cl)cc3)C2=O)cc1 (configuration not stated)	1.5	> 25.6	> 342	18.8	179	1.4	95.7	120	1.5	selectivity ratio [8]: 1.3; IC50 [9]: 11.3 µM; IC50 [10]: 6.1 µM
COc1ccc(C2CC(c3ccc4ccccc4c3)=NN2C2SC(=O)N(CN3CCCCC3)C2=O)cc1 (configuration not stated)										growth at 10 µM (HOP-92): 69.5%
COc1ccc(C2CC(c3ccc4ccccc4c3)=NN2C2SC(=O)N(CN3CCN(C(C)=O)CC3)C2=O)cc1 (configuration not stated)										growth at 10 µM (UO-31): 82.2%
COc1ccc(C2CC(c3ccc4ccccc4c3)=NN2C2SC(=O)N(CN3CCN(Cc4ccccc4)CC3)C2=O)cc1 (configuration not stated)	1.1	6.6	21.5	> 6.6	> 24.8	1	57.8	13.7		selectivity ratio [11]: 1.6; growth at 10 µM (UO-31): 74.5%
CCC1SC(N/N=C\CSc2ccccc2)=NC1=O (configuration not stated)										IC50 (Trypanosoma cruzi): 0.3 µM
N=C(N)c1ccc(OCCCCCOc2ccc(C(=N)N)cc2)cc1 [PENTAMIDINE]										IC50 [10]: 0.0053 µM
NC(=O)c1ncn([C@@H]2O[C@H](CO)[C@@H](O)[C@H]2O)n1 [RIBAVIRIN]				18.4	18.4			23.8		CC50 [12]: > 324 µM
